Experimental data pooled from the literature.
Lines come from different studies, so protocols differ.
HDAC6: Protein deacetylase HDAC6 (HDAC6, Homo sapiens, UniProt Q9UBN7)
Dihydroorotate dehydrogenase, mitochondrial, putative: Dihydroorotate dehydrogenase, mitochondrial, putative (Plasmodium vivax, UniProt A5K1N1)
CDK7 with cyclin H: Cyclin-dependent kinase 7, with cyclin H (CDK7, Homo sapiens, UniProt P50613)
MEP1B: Meprin A subunit beta (MEP1B, Homo sapiens, UniProt Q16820)
PDE4D: 3',5'-cyclic-AMP phosphodiesterase 4D (PDE4D, Homo sapiens, UniProt Q08499)
F2: Prothrombin (F2, Homo sapiens, UniProt P00734)
GRM7: Metabotropic glutamate receptor 7 (GRM7, Homo sapiens, UniProt Q14831)
KCNK9: Potassium channel subfamily K member 9 (KCNK9, Homo sapiens, UniProt Q9NPC2)

SMILES	target	test	IC50
CCCC[C@H](NC(=O)C1CN(C)C1)c1ncc(-c2cc3ccccc3nc2OC)[nH]1	HDAC6	enzyme activity, inhibitor	1100 nM
CC(C)n1c(/C=C/C(O)CC(O)CC(=O)O)c(-c2ccc(F)cc2)c2ccccc21 (stereo not drawn)	3-hydroxy-3-methylglutaryl-coenzyme A reductase (HMGCR, Homo sapiens, UniProt P04035)	enzyme activity, inhibitor, absorbance	173 nM
Cc1cn([C@H]2C[C@H](N=[N+]=[N-])[C@@H](CO)O2)c(=O)[nH]c1=O	Gag-Pol polyprotein, reverse transcriptase (gag-pol, Human immunodeficiency virus type 1 group M subtype B, UniProt P04585)	enzyme activity, inhibitor, ELISA	12200 nM
Cc1nc(Nc2ccc(S(F)(F)(F)(F)F)cc2)c2c(C(F)(F)F)noc2n1	Dihydroorotate dehydrogenase, mitochondrial, putative	enzyme activity, inhibitor, absorbance	66 nM
O=c1cc(-c2ccc3c(c2)OCO3)oc2c1ccc1occc12	CDK7 with cyclin H	enzyme activity, inhibitor, ADP detection	> 100000 nM
O=C(CCN(Cc1ccncc1)Cc1ccc2c(c1)OCO2)NO	MEP1B	enzyme activity, inhibitor	8180 nM
O=C(N[C@@H](Cc1c[nH]c2ccccc12)C(=O)O)c1ccc(Cl)cc1	Free fatty acid receptor 3 (FFAR3, Homo sapiens, UniProt O14843)	calcium signal, antagonist	> 25100 nM
CC(C)(C)n1nc(-c2cnc3cc(OC4CC4)ccc3c2)c(C(N)=O)c1N	Mitogen-activated protein kinase 1 (MAPK1, Homo sapiens, UniProt P28482)	cell-free assay	> 10000 nM
O=C(Nc1cccnc1)N1CCC(Cc2cccc(Oc3ccc(C(F)(F)F)cn3)c2)CC1	Liver carboxylesterase 1 (CES1, Homo sapiens, UniProt P23141)	enzyme activity, inhibitor	> 10000 nM
CN(C)CC#Cc1ccc2[nH]c3c(c2c1)-c1nc(N)ncc1CCC3	Cyclin-dependent kinase 7 (CDK7, Homo sapiens, UniProt P50613)	enzyme activity, inhibitor, radiometric	> 10000 nM
Cc1nc(Nc2ccc(C(F)(F)F)cc2)c2c(C(F)(F)F)noc2n1	Dihydroorotate dehydrogenase, mitochondrial, putative	enzyme activity, inhibitor, absorbance	76 nM
CC(C)Cc1ncc(Cc2ccc(O)cc2)[nH]c1=O	Calpain-1 catalytic subunit (CAPN1, Homo sapiens, UniProt P07384)	enzyme activity, inhibitor	3900 nM
COc1ccc(C2=NN(C3CCCCCC3)C(=O)[C@@H]3CC=CC[C@H]23)cc1-c1ccc(C(=O)NCC(N)=O)cc1 (relative stereo)	PDE4D	enzyme activity, inhibitor	251 nM
O=C(CCN(Cc1ccc2c(c1)OCO2)Cc1ccc(Cl)c(O)c1F)NO	MEP1B	enzyme activity, inhibitor	146 nM
Cc1nc2ccccc2c(=O)n1NC(=O)CSc1nc2ccccc2c(=O)n1-c1ccccc1	F2	enzyme activity, inhibitor	5010 nM
N#Cc1nc(NCc2cccc(-c3cc4ccccc4n3S(=O)(=O)c3ccccc3)c2)c2ncn(CCCO)c2n1	Cathepsin B-like cysteine protease (Trypanosoma brucei, UniProt Q6R7Z5)	enzyme activity, inhibitor	> 15000 nM
CCc1ccc(/C=N/n2c(C)nc3ccc(C)cc3c2=O)s1	F2	enzyme activity, inhibitor	269000 nM
CC/C=C\C/C=C\C/C=C\C/C=C\C/C=C\CCCC(=O)O	DNA-directed DNA polymerase (Enterobacteria phage T4, UniProt P04415)	enzyme activity, inhibitor	> 100000 nM
COc1ccc(-c2nnc(-c3cc(OC(F)(F)F)ccc3-n3ccnc3)o2)cc1OC	GRM7	calcium signal, antagonist	600 nM
O=C(CCN(Cc1ccc2c(c1)OCO2)Cc1ccc(Cl)cc1F)NO	MEP1B	enzyme activity, inhibitor	960 nM
Cc1nc2ccccc2n1Cc1cc(F)c(C(=O)NO)c(F)c1	HDAC6	enzyme activity, inhibitor	946 nM

SMILES	target	test	IC50
COc1cc(N2CCN(C)CC2)ccc1Nc1ncc2c(n1)N(C)c1ccccc1C(=O)N2	Mitogen-activated protein kinase 7 (MAPK7, Homo sapiens, UniProt Q13164)	enzyme activity, inhibitor, radiometric	1200 nM
Cc1ccc(-c2ccc(O)cc2)c(C(=C2C=CC(=O)C=C2)c2ccc(O)cc2)c1C#Cc1ccc(O)cc1	PDE4D	enzyme activity, inhibitor	175 nM
CNC(=O)[C@H](Cc1ccccc1)NC(=O)[C@H](CC(C)C)[C@H](CSc1cccs1)C(=O)NO	Disintegrin and metalloproteinase domain-containing protein 8 (Homo sapiens, UniProt P78325)	enzyme activity, inhibitor, fluorescence	46 nM
COc1ccc2c(Oc3ccc4c(C(=O)Nc5ccccc5N)cccc4c3)ccnc2c1	Tyrosine-protein kinase SYK (SYK, Homo sapiens, UniProt P43405)	enzyme activity, inhibitor	> 500 nM
COc1cc(/C=N/n2c(C)nc3ccc(C)cc3c2=O)ccc1OCc1ccccc1	F2	enzyme activity, inhibitor	26600 nM
O=C1NC(=O)/C(=C/c2ccc(OCCNc3nc4c(cnn4C4CCCC4)c(=O)[nH]3)c(F)c2)S1	PDE4D	enzyme activity, inhibitor	495 nM
COc1ccc2cc(/C=N/n3c(C)nc4ccc(Br)cc4c3=O)ccc2c1	F2	enzyme activity, inhibitor	51900 nM
COCCOC(=O)C1=C(C)NC(C)=C(C(=O)OC(C)C)C1c1cccc([N+](=O)[O-])c1 (stereo not drawn)	Potassium channel subfamily K member 18 (KCNK18, Homo sapiens, UniProt Q7Z418)	ion flux, inhibitor	17500 nM
O=c1cc(-c2ccccc2)oc2ccc3ccccc3c12	CDK7 with cyclin H	enzyme activity, inhibitor, ADP detection	2970 nM
CNCCCOc1cc2nc(N3CCCN(C)CC3)nc(NC3CCN(C)CC3)c2cc1OC	Histone-lysine N-methyltransferase EHMT2 (EHMT2, Homo sapiens, UniProt Q96KQ7)	enzyme activity, inhibitor	45 nM
COC(=O)C1=C(C)NC(C)=C(C(=O)OCCN(C)Cc2ccccc2)C1c1cccc([N+](=O)[O-])c1 (stereo not drawn)	KCNK9	ion flux, inhibitor	> 30000 nM
CN(C)C/C=C/C(=O)Nc1ccc(C(=O)N2CC[C@@H](Nc3ncc(Cl)c(-c4c[nH]c5ccccc45)n3)C2)cc1	CDK7 with cyclin H	enzyme activity, inhibitor, FRET	6.33 nM
Nc1ccc(-c2ccncc2)cc1NC(=O)N1CCCC1	HDAC6	enzyme activity, inhibitor	> 33300 nM
O=C(O)[C@H]1O[C@@H](O[C@H]2[C@H](O)[C@@H](NS(=O)(=O)O)[C@@H](OCCNS(=O)(=O)O)O[C@@H]2COS(=O)(=O)O)[C@H](O)[C@@H](O)[C@@H]1O[C@H]1O[C@H](COS(=O)(=O)O)[C@@H](O)[C@H](O)[C@H]1NS(=O)(=O)O	Coagulation factor X (F10, Bos taurus, UniProt P00743)	enzyme activity, inhibitor, absorbance	> 2000 nM
COc1cc(/C=N/n2c(C)nc3ccc(Br)cc3c2=O)ccc1OCc1ccc(Cl)cc1	F2	enzyme activity, inhibitor	44900 nM
CC[C@H](C)[C@H](NC(C)=O)C(=O)N[C@@H](CCC(=O)O)C(=O)N[C@H](C(=O)N[C@H](C=O)CC(=O)O)[C@@H](C)O	Caspase-10 (CASP10, Homo sapiens, UniProt Q92851)	enzyme activity, inhibitor	12.5 nM
CCOC(=O)C1=C(C)NC(C)=C(C(=O)OC)C1c1cccc([N+](=O)[O-])c1 (stereo not drawn)	KCNK9	ion flux, inhibitor	> 30000 nM
COc1ccc(-c2noc(-c3cc(Cl)c(F)cc3-n3cncn3)n2)cc1OC	GRM7	calcium signal, antagonist	> 30000 nM
O=C(NO)c1ccc(Cn2c(C(F)(F)F)nc3ccccc32)cc1	HDAC6	enzyme activity, inhibitor	10 nM
COc1ccc([C@@H]2CN(C(=O)[C@@H](O)CO)C[C@@]2(C)[C@@H](C)O)cc1OC1CN(c2ccc(C)cn2)C1	PDE4D	enzyme activity, inhibitor	0.14 nM
CCCON(Cc1ccc(C(=O)NO)cc1)C(=O)Nc1ccc(N(C)C)cc1	HDAC6	enzyme activity, inhibitor, fluorescence	22 nM
